Measurements taken from ChEMBL document CHEMBL4002598, “Fusaric acid and analogues as Gram-negative bacterial quorum sensing inhibitors” (Eur J Med Chem, 2017).
In brackets after ≈: the same amount, converted by molar mass. Activity calls are given as the source filed them. The rule behind the calls is not given here.

Key:
[1] = system: Pseudomonas aeruginosa; test: Inhibition of LasR-dependent quorum sensing activity in Pseudomonas aeruginosa harboring reporter plasmid lasB-GFP assessed as reduction in GFP expression up to 100 ug/ml measured every 15 mins for 14 hrs by fluorescence assay
How it was run: (§1)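 P. aeruginosa lasB-gfp and rhlA-gfp reporters, grown 16 h at 37 °C with shaking, then diluted to OD450 0.1 in BT minimal medium (10% A10, 0.5% glucose, 0.5% Casamino Acids). No added signal molecule. Fluorescence at 485/535 nm and growth monitored every 15 min for 14 h at 34 °C. Concentrations up to 100 µg/ml.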

[2] = system: Saccharomyces cerevisiae; test: Inhibition of yeast Pma1 at 100 uM preincubated for 30 mins by spectrophotometric method
How it was run: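 Pma1 purified from Saccharomyces cerevisiae plasma membrane, 0.5 µg per reaction. Enzyme preincubated 30 min at room temperature with 100 µM compound. Reaction buffer: 5 mM ATP, 10 mM MgSO4, 50 mM KNO3, 5 mM NaN3, 3.5 mM molybdate, 20 mM MES-KOH pH 5.9. Run 30 min, then stopped with acidic molybdate/ascorbate/SDS. Released phosphate read at 860 nm after arsenite-citrate treatment (Baginski method).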

[3] = target: T1, HTH-type quorum-sensing regulator RhlR (Pseudomonas aeruginosa (strain ATCC 15692 / PAO1 / 1C / PRS 101 / LMG12228)) (UniProt P54292); test: Inhibition of RhlR-dependent quorum sensing activity in Pseudomonas aeruginosa harboring reporter plasmid rhlA-gfp assessed as reduction in GFP expression up to 100 ug/ml measured every 15 mins for 14 hrs by fluorescence assay; how it was run: as §1
T1 sequence (whole entry): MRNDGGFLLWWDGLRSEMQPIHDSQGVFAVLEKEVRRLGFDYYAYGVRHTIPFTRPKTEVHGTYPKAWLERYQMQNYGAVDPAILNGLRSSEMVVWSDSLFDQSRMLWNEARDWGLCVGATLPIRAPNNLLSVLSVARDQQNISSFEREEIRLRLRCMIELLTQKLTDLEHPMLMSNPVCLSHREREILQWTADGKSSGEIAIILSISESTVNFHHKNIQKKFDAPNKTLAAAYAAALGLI

[4] = system: Escherichia coli; test: Growth inhibition of Escherichia coli at 0.39 to 100 ug/ml
How it was run: (§2)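 luxI-gfp E. coli reporter grown 16 h at 37 °C, shaking 180 rpm, then diluted to OD450 0.1 in BT minimal medium with 10% A10, 0.5% glucose and 0.5% Casamino Acids. 3-oxo-C6-HSL added at 10 nM final. Compounds run in triplicate as 2-fold dilutions from 100 μg/ml. GFP (ex 485/em 535) and OD450 read every 15 min for 14 h at 34 °C. IC50 taken from GFP curves.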

[5] = system: Escherichia coli; test: Inhibition of LuxR-dependent quorum sensing activity in Escherichia coli harboring reporter plasmid LuxI-GFP assessed as reduction in 3-oxo-C6-HSL-induced GFP expression up to 100 ug/ml measured every 15 mins for 14 hrs by fluorescence assay; how it was run: as §2
[6] = Inhibition of quorum sensing system in Agrobacterium tumefaciens harboring traG-LacZ reporter fusion measured after 4 hrs by beta-galactosidase reporter gene assay
[7] = Inhibition of LuxR-dependent quorum sensing activity in Escherichia coli harboring reporter plasmid LuxI-GFP assessed as reduction in 3-oxo-C6-HSL-induced GFP expression measured every 15 mins for 14 hrs by fluorescence assay; how it was run: as §2
[8] = system: Pseudomonas aeruginosa; test: Growth inhibition of Pseudomonas aeruginosa at >125 ug/ml
[9] = system: Pseudomonas aeruginosa; test: Inhibition of LasR-dependent quorum sensing activity in Pseudomonas aeruginosa harboring reporter plasmid lasB-GFP assessed as reduction in GFP expression at >125 ug/ml measured every 15 mins for 14 hrs by fluorescence assay
How it was run: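 P. aeruginosa lasB-gfp monitor: 16 h overnight culture (37 °C, 180 rpm) diluted to OD450 0.1 in BT minimal medium plus 10% A10, 0.5% glucose, 0.5% Casamino Acids. No signal molecule added. GFP at ex 485/em 535 nm with growth, every 15 min over 14 h at 34 °C. Triplicate, 2-fold dilutions from 1000 μg/ml.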

[10] = system: Escherichia coli; test: Inhibition of LuxR-dependent quorum sensing activity in Escherichia coli harboring reporter plasmid LuxI-GFP assessed as reduction in 3-oxo-C6-HSL-induced GFP expression at 6.2 to 50 ug/ml measured every 15 mins for 14 hrs by fluorescence assay

COC(=O)c1ccc(-c2ccnc3cc(OC)ccc23)cn1
inhibition [1]: inactive
inhibition [2]: inactive
inhibition [3]: inactive

CCCOc1ccc(C(=O)O)nc1
inhibition [1]: inactive
inhibition [2]: inactive
inhibition [3]: inactive
growth inhibition (GI) [4]: Toxic
inhibition [5]: Active

Cc1ccc(-c2ccc(C(=O)O)nc2)s1
inhibition [1]: inactive
inhibition [2]: inactive
inhibition [3]: inactive

COC(=O)c1ccc(-c2ccnc3ccccc23)cn1
inhibition [1]: inactive
inhibition [2]: inactive
inhibition [3]: inactive
growth inhibition (GI) [4]: Non-Toxic
inhibition [5]: inactive

O=C(O)c1ccc(-c2ccnc3ccccc23)cn1
inhibition [1]: inactive
inhibition [2]: inactive
inhibition [3]: inactive

O=[N+]([O-])c1cc[n+]([O-])cc1
IC50 [6]: 171 µM

Cc1ccc(-c2ccc(C(=O)O)nc2)cc1
inhibition [1]: inactive
inhibition [2]: inactive
inhibition [3]: inactive

CCCNC(=O)c1ccc(NCCC)cn1
inhibition [1]: inactive
inhibition [2]: inactive
inhibition [3]: inactive

COC(=O)c1ccc(OCC(=O)Nc2ccccc2)cn1
IC50 [7]: 64 µg/mL (≈ 224 µM)
inhibition [1]: inactive
inhibition [2]: inactive
inhibition [3]: inactive
growth inhibition (GI) [4]: Non-Toxic

O=C(O)c1ccc(-c2ccco2)cn1
inhibition [1]: inactive
inhibition [2]: inactive
inhibition [3]: inactive
growth inhibition (GI) [4]: Toxic
inhibition [5]: Active

O=C(O)c1ccc(-c2nccs2)cn1
inhibition [1]: inactive
inhibition [2]: inactive
inhibition [3]: inactive
growth inhibition (GI) [4]: Non-Toxic
inhibition [5]: inactive

CCOC(=O)c1ccc(-c2ccccc2)cn1
IC50 [7]: 12 µg/mL (≈ 52.8 µM)
inhibition [1]: inactive
inhibition [2]: inactive
inhibition [3]: inactive
growth inhibition (GI) [4]: Non-Toxic

COc1cccc(-c2ccc(C(=O)O)nc2)n1
inhibition [1]: inactive
inhibition [2]: inactive
inhibition [3]: inactive

CCOC(=O)c1ccc(CSCC)cn1
inhibition [1]: inactive
inhibition [2]: inactive
inhibition [3]: inactive

COC(=O)c1ccc(-c2ccco2)cn1
inhibition [1]: inactive
inhibition [2]: inactive
inhibition [3]: inactive

COC(=O)c1ccc(Br)cn1
growth inhibition (GI) [8]: Non-Toxic
inhibition [9]: Active
inhibition [1]: inactive
inhibition [2]: inactive
inhibition [3]: inactive
inhibition [5]: inactive

COc1ccc2nccc(-c3ccc(C(=O)O)nc3)c2c1
inhibition [1]: inactive
inhibition [2]: inactive
inhibition [3]: inactive
growth inhibition (GI) [4]: Non-Toxic
inhibition [5]: inactive

O=C(O)c1ccc(-c2ccccc2)cn1
inhibition [1]: inactive
inhibition [2]: inactive
inhibition [3]: inactive

COC(=O)c1ccc(OCC2CC2)cn1
IC50 [7]: 14 µg/mL (≈ 67.6 µM)
inhibition [1]: inactive
inhibition [2]: inactive
inhibition [3]: inactive
growth inhibition (GI) [4]: Non-Toxic

COC(=O)c1ccc(-c2ccc(C)s2)cn1
inhibition [1]: inactive
inhibition [2]: inactive
inhibition [3]: inactive

CCOC(=O)c1ccc(Br)cn1
inhibition [1]: inactive
inhibition [2]: inactive
inhibition [3]: inactive

COC(=O)c1ccc(Cc2ccccc2)cn1
inhibition [1]: inactive
inhibition [2]: inactive
inhibition [3]: inactive

COC(=O)c1ccc(-c2cc(C)nc3ccccc23)cn1
inhibition [1]: inactive
inhibition [2]: inactive
inhibition [3]: inactive

O=C(O)c1ccc(Br)cn1
inhibition [1]: inactive
inhibition [2]: inactive
inhibition [3]: inactive

O=C(O)c1ccc(-c2cccc3ccccc23)cn1
inhibition [1]: inactive
inhibition [2]: inactive
inhibition [3]: inactive

COC(=O)c1ccc(-c2ccnc3ccc(OC)cc23)cn1
inhibition [1]: inactive
inhibition [2]: inactive
inhibition [3]: inactive

O=C(O)c1ccc(OCC2CC2)cn1
inhibition [1]: inactive
inhibition [2]: inactive
inhibition [3]: inactive
growth inhibition (GI) [4]: Toxic
inhibition [5]: Active

O=C(COc1ccc(C(=O)O)nc1)Nc1ccccc1
inhibition [1]: inactive
inhibition [2]: inactive
inhibition [3]: inactive
growth inhibition (GI) [4]: Non-Toxic
inhibition [5]: inactive

Cc1cc(-c2ccc(C(=O)O)nc2)c2ccccc2n1
inhibition [1]: inactive
inhibition [2]: inactive
inhibition [3]: inactive
growth inhibition (GI) [4]: Non-Toxic
inhibition [5]: inactive

COC(=O)c1ccc(-c2cccc(OC)n2)cn1
IC50 [7]: 95 µg/mL (≈ 389 µM)
inhibition [1]: inactive
inhibition [2]: inactive
inhibition [3]: inactive
growth inhibition (GI) [4]: Non-Toxic

COC(=O)c1ccc(-c2nccs2)cn1
inhibition [1]: inactive
inhibition [2]: inactive
inhibition [3]: inactive

COc1ccc2c(-c3ccc(C(=O)O)nc3)ccnc2c1
inhibition [1]: inactive
inhibition [2]: inactive
inhibition [3]: inactive

O=C(O)COc1ccc(C(=O)O)nc1
inhibition [1]: inactive
inhibition [2]: inactive
inhibition [3]: inactive
inhibition [5]: inactive

CCCCc1ccc(C(=O)OCC)nc1
IC50 [7]: 55 µg/mL (≈ 265 µM)
inhibition [1]: inactive
inhibition [2]: inactive
inhibition [3]: inactive
growth inhibition (GI) [4]: Non-Toxic
inhibition [10]: Active

C=CCSS/C=C\C[S+]([O-])CC=C (stereo unspecified) [(Z)-Ajoene]
IC50 [7]: 4 µg/mL (≈ 17.1 µM)

CCCOc1ccc(C(=O)OC)nc1
inhibition [1]: inactive
inhibition [2]: inactive
inhibition [3]: inactive
growth inhibition (GI) [4]: Non-Toxic

CCOC(=O)c1ccc(-c2ccc(C)cc2)cn1
inhibition [1]: inactive
inhibition [2]: inactive
inhibition [3]: inactive

COC(=O)c1ccc(-c2ccc3cn(C)nc3c2)cn1
inhibition [1]: inactive
inhibition [2]: inactive
inhibition [3]: inactive

Cn1cc2ccc(-c3ccc(C(=O)O)nc3)cc2n1
inhibition [1]: inactive
inhibition [2]: inactive
inhibition [3]: inactive

O=C(O)c1ccc(Cc2ccccc2)cn1
inhibition [1]: inactive
inhibition [2]: inactive
inhibition [3]: inactive

CCOC(=O)c1ccc(-c2cccc3ccccc23)cn1
inhibition [1]: inactive
inhibition [2]: inactive
inhibition [3]: inactive
